In article PMC10739612 (ACS Chemical Neuroscience, 2023):

Experiments:
[1] = test system: i3Neurons stably expressing LC3-RFP-GFP; assay: LC3-RFP-GFP dual reporter live imaging in i3Neurons; type: cell-based, human
How it was run: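 iPSC-derived i3Neurons stably expressing LC3-RFP-GFP, DIV 10; 0.1% DMSO or test compound 15 μM for 72 h, or BafA1 100 nM for 24 h. Live Fast Airyscan at 37 °C; single mid-cell scan, 488/560 nm. GFP+RFP+ vesicles scored as autophagosomes, RFP-only as autolysosomes. Autolysosome size and intensity from red-channel particle analysis. Three experiments, 60–70 cells per treatment; mean ± SEM.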

LAMP1 [2] = molecular target: T1, LAMP1 (Homo sapiens, UniProt P11279); assay: Pulldown validation and competition, immunoblot for LAMP1; type: binding; conditions: Biotin-RH1115 50 μM, HeLa lysate
T1 sequence (P11279 29-417): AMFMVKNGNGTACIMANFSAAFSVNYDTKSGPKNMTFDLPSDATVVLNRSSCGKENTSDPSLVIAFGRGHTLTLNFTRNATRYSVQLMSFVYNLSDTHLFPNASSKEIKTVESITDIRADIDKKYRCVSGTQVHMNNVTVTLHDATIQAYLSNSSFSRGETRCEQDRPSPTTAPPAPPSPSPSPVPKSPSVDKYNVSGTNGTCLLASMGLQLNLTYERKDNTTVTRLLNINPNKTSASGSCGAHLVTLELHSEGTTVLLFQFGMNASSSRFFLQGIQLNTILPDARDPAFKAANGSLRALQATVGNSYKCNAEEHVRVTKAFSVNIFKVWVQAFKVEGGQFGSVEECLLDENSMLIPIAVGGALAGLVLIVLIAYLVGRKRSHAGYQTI
How it was run: (§1)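 HeLa grown 3 days to confluency; lysate cleared 18,000g, 30 min, 4 °C; protein by BCA. Streptavidin magnetic beads preloaded 2 h at 4 °C with biotinylated probe (50 μM) or biotin acid (50 μM). 500 μg lysate added (200 μL), 16 h; beads washed with PBS, eluted in 1× SDS loading buffer, immunoblotted. Competition: free test compound 100 μM added with lysate, 16 h, 4 °C.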

Lamin A/C = molecular target: T2, Lamin A/C (Homo sapiens, UniProt P02545); assay: Pulldown validation and competition, immunoblot for Lamin A/C; type: binding; conditions: Biotin-RH1115 50 μM, HeLa lysate
T2 sequence (P02545 1-566 limits assumed): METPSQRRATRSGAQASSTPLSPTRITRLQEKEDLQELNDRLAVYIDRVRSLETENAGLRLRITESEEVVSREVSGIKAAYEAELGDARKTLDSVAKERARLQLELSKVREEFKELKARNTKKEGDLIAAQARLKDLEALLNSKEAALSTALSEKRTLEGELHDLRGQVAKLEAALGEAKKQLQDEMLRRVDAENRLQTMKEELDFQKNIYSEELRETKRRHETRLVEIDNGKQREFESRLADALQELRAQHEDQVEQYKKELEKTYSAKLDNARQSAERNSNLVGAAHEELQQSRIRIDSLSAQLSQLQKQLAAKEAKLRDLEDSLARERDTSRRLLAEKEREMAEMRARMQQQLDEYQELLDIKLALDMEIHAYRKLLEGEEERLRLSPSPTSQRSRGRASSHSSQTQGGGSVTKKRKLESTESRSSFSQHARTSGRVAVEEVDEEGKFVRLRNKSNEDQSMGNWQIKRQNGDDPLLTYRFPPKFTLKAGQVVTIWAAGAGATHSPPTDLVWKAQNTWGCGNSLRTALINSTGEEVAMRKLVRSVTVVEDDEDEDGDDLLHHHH
How it was run: as §1

[3] = test system: HeLa cells expressing eGFP-LC3; assay: eGFP-LC3 puncta formation assay; type: cell-based
How it was run: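 HeLa stably expressing eGFP-LC3, 3000 cells/well (384-well), 24 h at 37 °C, then 4 h compound exposure. PFA fixation (12 min RT), Hoechst 2 μg/mL; imaged at 10× (DAPI/FITC). Screen hits: Z' >0.4, CV <20%, z-score >2.199 in two replicates. EC50 from 12-point doses (300–0.146 or 1000–0.488 μM by series), excluding concentrations with <40% viability; three experiments in duplicate, mean ± SEM.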

[4] = test system: phosphorylation of the mTOR substrate p70S6K in HeLa cells; assay: P70S6K and phospho-P70S6K immunoblotting; type: cell-based; conditions: 1a 20 μM, 2a 40 μM, compared to rapamycin 1 μM
How it was run: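 Same HeLa immunoblot workflow as for LC3, with test compound at 40 μM and 1% BSA for blocking. Probed for phospho-p70S6K and β-actin (anti-rabbit HRP secondary), then stripped and reprobed for total p70S6K; densitometry in ImageJ.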

i3Neurons [5] = assay: Cell viability assay in i3Neurons; type: cell-based, human; conditions: 72 h from DIV 7; DS1040 20 μM, RH1096 40 μM, RH1103 40 μM, RH1115 15 μM
How it was run: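 Viability check: DIV 10 i3Neurons on coated coverslips exposed 72 h (0.1% DMSO vehicle), fixed, immunostained for Tau and LAMP1. 5–6 random high-magnification fields per sample; neurons per unit area counted. Tau staining used to confirm normal morphology and neurite integrity. Mean ± SEM, three independent experiments.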

[6] = test system: LC3-II levels in HeLa cells; assay: LC3 immunoblotting; type: cell-based; conditions: 4 h, 1a 20 μM, 2a 40 μM, further increase with BafA1 100 nM
HeLa cells = assay: Cell viability assay by nuclear count; type: cell-based; conditions: 4 h, relative to DMSO
i3Neurons [7] = assay: Analysis of lysosomal; type: cell-based, human; conditions: 15 μM, 72 h, vs DMSO
How it was run: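 DIV 10 i3Neurons on poly-L-ornithine/laminin-coated glass coverslips; 72 h exposure, 0.1% DMSO vehicle; fixed, LAMP1-immunostained, imaged by high-resolution confocal. Soma outlined, thresholded, ImageJ particle analysis (minimum 0.002 μm²) giving vesicle mean size, intensity and count per neuron. Three independent experiments, 20–25 neurons per treatment; mean ± SEM.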

LAMP1 [8] = assay: LAMP1 expression immunoblotting in HeLa cells; type: cell-based; conditions: 50 μM, 24 h, vs control
How it was run: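 HeLa seeded at 300,000 cells/mL in 6-well plates; 0.1% DMSO or test compound 50 μM. Lysates cleared 12,000 rpm, 30 min, 4 °C; 10% SDS-PAGE, PVDF transfer; 5% blocker in TBS-T; primary antibody overnight 4 °C, HRP secondary 1 h RT; chemiluminescent detection; band quantification in ImageJ.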

CO/C1=C\C(C)=C\[C@@H](C)[C@@H](O)[C@@H](C)C/C(C)=C/C=C/[C@H](OC)[C@@H]([C@@H](C)[C@@H](O)[C@H](C)[C@@]2(O)C[C@@H](O)[C@H](C)[C@@H](C(C)C)O2)OC1=O [BafA1, bafilomycin A1, reference compound]
percentage of autolysosomes ([1]; BafA1 100 nM 24 h, compared with RH1115 or DMSO): far less
number of autophagosomes per neuronal cell body ([1]; RH1115 15 μM 72 h, BafA1 100 nM 24 h): massively increased

O=C(CCCCC1SCC2NC(=O)NC21)NCCOCCOCCOCCn1nncc1CCCC(=O)OCC1CN(Cc2ccccc2)CC12CCN(CC1CCCCC1)CC2 (stereo not shown) [Biotin-RH1115, (2-Benzyl-8-(cyclohexylmethyl)-2,8-diazaspiro[4.5]decan-4-yl)methyl 4-(1-(13-Oxo-17-(2-oxohexahydro-1H-thieno[3,4-d]imidazol-4-yl)-3,6,9-trioxa-12-azaheptadecyl)-1H-1,2,3-triazol-5-yl)butanoate]
glycosylated LAMP1 capture in pulldown eluent (western blot) (LAMP1 [2]): pulled down and concentrated in the eluent
Lamin A/C capture in pulldown eluent (western blot) (Lamin A/C): highly enriched
EC50 ([3]; Homo sapiens, HeLa, 4 h, read-out: EC50 in the eGFP-LC3 puncta formation assay): 46.2 µM

CCCn1cc(CN2CCc3nc(N4CCN(C)CC4)[nH]c(=O)c3CC2)c2ccccc21 [Compound 1a, 2-(4-Methylpiperazin-1-yl)-7-((1-propyl-1H-indol-3-yl)methyl)-3,5,6,7,8,9-hexahydro-4H-pyrimido[4,5-d]azepin-4-one]
phosphorylation of p70S6K (mTOR dependence of autophagy activation) [4]: mTOR-independent manner
cytotoxicity in i3Neurons (cell density at end of treatment) (i3Neurons [5]): no overt cytotoxicity
LC3-II levels by western blot [6]: significant increase

CCCn1cc(CN2CCc3nc(-c4ccccc4)[nH]c(=O)c3CC2)c2ccccc21 [Compound 1c, 2-Phenyl-7-((1-propyl-1H-indol-3-yl)methyl)-3,5,6,7,8,9-hexahydro-4H-pyrimido[4,5-d]azepin-4-one]
cytotoxicity (percent viability by nuclear count) (HeLa cells): increase in cell death at concentrations that are close to the concentrations that induced autophagy

OCC1CN(Cc2ccccc2)CC12CCN(Cc1ccccn1)CC2 (stereo not shown) [Compound 2a, (2-Benzyl-8-(pyridin-2-ylmethyl)-2,8-diazaspiro[4.5]decan-4-yl)methanol]
phosphorylation of p70S6K (mTOR dependence of autophagy activation) [4]: mTOR-independent manner
cytotoxicity in i3Neurons (cell density at end of treatment) (i3Neurons [5]): no overt cytotoxicity
LC3-II levels by western blot [6]: significant increase

OCC1CN(Cc2ccccc2)CC12CCN(Cc1ccccc1)CC2 (stereo not shown) [Compound 2b, (2,8-Dibenzyl-2,8-diazaspiro[4.5]decan-4-yl)methanol]
fold increase in potency compared to RH1096 (eGFP-LC3 puncta formation) ([3]; relative to RH1096): 3 fold
cytotoxicity in i3Neurons (cell density at end of treatment) (i3Neurons [5]): no overt cytotoxicity

OCC1CN(Cc2ccccc2)CC12CCN(CC1CCCCC1)CC2 (stereo not shown) [Compound 2c, (2-Benzyl-8-(cyclohexylmethyl)-2,8-diazaspiro[4.5]decan-4-yl)methanol]
fold increase in potency compared to RH1096 (eGFP-LC3 puncta formation) ([3]; relative to RH1096): 6 fold
cytotoxicity in i3Neurons (cell density at end of treatment) (i3Neurons [5]): no overt cytotoxicity
autolysosome size relative to DMSO-treated condition ([1]; 15 μM, 72 h): ~3 times
total RFP intensity per autolysosome vesicle ([1]; 15 μM, 72 h, vs DMSO): increased
intensity of LAMP1 vesicles (i3Neurons [7]): increased
mean size of LAMP1 vesicles (i3Neurons [7]): increased
ratio of glycosylated/non-glycosylated LAMP1 (LAMP1 [8]): significant increase

OCC1CN(Cc2ccccc2)CC12CCN(Cc1ccncc1)CC2 (stereo not shown) [Compound 2d, (2-Benzyl-8-(pyridin-4-ylmethyl)-2,8-diazaspiro[4.5]decan-4-yl)methanol]
fold decrease in potency compared to RH1096 (eGFP-LC3 puncta formation) ([3]; relative to RH1096): 2 fold
